Bioassay records: PubChem BioAssay, Johns Hopkins Ion Channel Center
TRPC4 block: inhibitors of mouse TRPC4 channel | HEK293 TRPC4beta/mu-opioid, DAMGO-evoked Fluo4 calcium flux; hits give low values | actives 0.39% (n = 300,000) | Q9QUQ5 | B-score at 10 µM;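 active = B-score over 3 SD under the library average, no early fluorescence shift, positive overall ratio signal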
Target sequence (Q9QUQ5 whole entry, looked up): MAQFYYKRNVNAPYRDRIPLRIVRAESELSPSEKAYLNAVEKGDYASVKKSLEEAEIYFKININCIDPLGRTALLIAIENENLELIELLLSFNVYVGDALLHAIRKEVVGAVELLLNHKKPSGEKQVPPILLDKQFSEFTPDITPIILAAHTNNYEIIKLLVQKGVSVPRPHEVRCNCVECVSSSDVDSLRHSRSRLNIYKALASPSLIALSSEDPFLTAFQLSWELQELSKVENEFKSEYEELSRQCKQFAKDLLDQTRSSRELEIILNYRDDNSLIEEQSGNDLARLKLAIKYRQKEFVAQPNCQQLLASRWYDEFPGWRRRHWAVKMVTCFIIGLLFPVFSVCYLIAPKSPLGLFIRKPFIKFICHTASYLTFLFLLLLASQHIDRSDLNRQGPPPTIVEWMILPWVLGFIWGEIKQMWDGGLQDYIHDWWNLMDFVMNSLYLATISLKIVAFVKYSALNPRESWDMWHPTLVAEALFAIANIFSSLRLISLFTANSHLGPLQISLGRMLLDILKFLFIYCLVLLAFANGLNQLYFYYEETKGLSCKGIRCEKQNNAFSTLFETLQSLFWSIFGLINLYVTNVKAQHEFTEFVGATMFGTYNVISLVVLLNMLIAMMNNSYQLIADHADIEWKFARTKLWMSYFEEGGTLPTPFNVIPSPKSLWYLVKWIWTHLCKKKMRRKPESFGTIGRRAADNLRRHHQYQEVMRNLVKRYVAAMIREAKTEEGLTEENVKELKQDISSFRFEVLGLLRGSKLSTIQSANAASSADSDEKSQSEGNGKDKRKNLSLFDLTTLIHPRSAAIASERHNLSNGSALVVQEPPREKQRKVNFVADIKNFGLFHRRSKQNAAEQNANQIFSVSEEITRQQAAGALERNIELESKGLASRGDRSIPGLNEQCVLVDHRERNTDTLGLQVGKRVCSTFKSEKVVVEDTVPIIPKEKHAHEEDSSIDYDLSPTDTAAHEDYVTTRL
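Material: HEK293 cells with stable TRPC4beta plus mu-opioid receptor expression / Probe or stimulus: DAMGO in two steps, submaximal then maximal / Compound: single concentration per test compound / Technique: kinetic Fluo4 fluorescence imaging of calcium influx / Read-out: per-well B score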
TRPC4 potent: allosteric potentiators of mouse TRPC4 channel | Q9QUQ5 | HEK293 TRPC4beta/mu-opioid, DAMGO EC20, Fluo-4 Ca2+ flux; hits give high values | B-score at 10 µM | actives 0.42% (n = 310,000) | AID 2227;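 active = B-score of calcium response area above 5 SD of library B-scores, with initial fluorescence ratio within 5 SD of library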;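 note: B-score of integrated fluorescence ratio over time as area under calcium response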
TRPC4 act: activators of mouse TRPC4 channel | HEK293 TRPC4beta/mu-opioid, Fluo4 calcium fluorescence; hits give high values | actives 0.49% (n = 310,000) | Q9QUQ5 | AID 2237 | B-score at 10 µM;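 active = B-score above 5 SD of library B-scores, and initial fluorescence ratio not above library mean plus 5 SD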;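 note: positive B-score marks a calcium rise read as TRPC4 activation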
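Assay system – TRPC4beta and mu-opioid receptor HEK293 stable cells · Measured by – Fluo4 fluorescence, kinetic · Schedule – dye loading 45 min room temperature, 110 s kinetic read · Read-out – B-scored integrated calcium fluorescence ratio · Controls – buffer and maximal DAMGO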
TRPC6 act: activators of mouse TRPC6 channel | B-score at 10 µM | Q61143 | AID 2550 | actives 0.13% (n = 310,000) | HEK293-TRPC6 membrane potential dye fluorescence; hits give high values;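 active = B-score of the integrated fluorescence ratio above library mean plus 3 SD, and starting fluorescence ratio within library mean plus 5 SD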;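 note: higher score means more depolarization so channel activation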
TRPC6 inhibitor: inhibitors of mouse TRPC6 channel | Q61143 | HEK293-TRPC6, membrane potential dye, ACh-evoked depolarization; hits give low values | B-score at 10 µM | actives 1.1% (n = 310,000) | AID 2553;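 active = B-score under library mean minus 3 SD, initial fluorescence not abnormally high, positive integrated signal ratio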;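 note: B-score derived from integrated fluorescence ratio over the kinetic read; more negative B-score means stronger inhibition of depolarization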
TRPC4 sel inh 2: second selectivity test of TRPC6 inhibitors: effect on mouse TRPC4; AID 2776; HEK293 TRPC4/MOR, membrane potential dye fluorescence; channel activated by saturating DAMGO dose; actives 42% (n = 920); shares compounds with TRPC6 inhibitor; inhibition, % at 10 µM;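 active = compounds whose fluorescence signal differed from control wells by over 3 SD, either direction, in both duplicate plates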
TRPC4 spec: tests whether TRPC6 inhibitors also affect mouse TRPC4. shares compounds with TRPC6 inhibitor. HEK293 TRPC4/mu-opioid, membrane potential fluorescence. activity change, negative = inhibition, % at 10 µM. actives 61% (n = 920). AID 2777;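 active = rise or fall in signal beyond 3 SD of buffer-only wells in both replicate plates, either sign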;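 note: integrated kinetic ratio of fluorescence range over baseline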
HEK293 MPD ctr 2-1: parental HEK293 nonspecific activity of TRPC6 inhibitors, second screen; AID 2779; signal change vs control, % at 10 µM; shares compounds with TRPC6 inhibitor; actives 31% (n = 920); parental HEK293 membrane potential dye fluorescence; maximal acetylcholine challenge after compound addition;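 active = membrane potential signal moving either way by over 3 SD of the maximum-effect control, in both duplicate plates, meaning non-specific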
HEK293 MPD ctr-1: parental HEK293 nonspecific activity of TRPC6 inhibitors; actives 60% (n = 920); shares compounds with TRPC6 inhibitor; parental HEK293 membrane potential dye fluorescence; membrane potential signal change, % at 10 µM;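 active = membrane potential signal shifting up or down by more than 3 SD of buffer-only wells, on both duplicate plates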
HEK293 MPD ctr-2: checks TRPC6 modulator effects in parental HEK293 cells. shares compounds with TRPC6 inhibitor. membrane potential dye fluorescence. membrane potential signal change, % at 10 µM. actives 51% (n = 2,400). AID 488924;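 active = membrane potential signal moves up or down beyond 5 SD from buffer-only wells, on both duplicate plates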
HEK293 MPD ctr 2-2: second counter-screen for TRPC6 modulators: effect in parental HEK293 cells; inhibition, % at 10 µM; actives 14% (n = 2,400); shares compounds with TRPC6 inhibitor; membrane potential dye fluorescence; after compound, maximal acetylcholine stimulation;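 active = membrane potential signal drops by more than 5 SD from the mean control signal, in both duplicate plates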;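 note: plate controls were acetylcholine ECmax control wells for no effect and buffer only wells for full effect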
TRPC4 ctr mod: selectivity of TRPC6 modulators against mouse TRPC4 | shares compounds with TRPC6 inhibitor | HEK293 TRPC4/mu-opioid, membrane potential fluorescence | percent change from control (negative = decrease, positive = increase), % at 10 µM | actives 69% (n = 2,400) | AID 488927;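 active = membrane potential signal moved up or down beyond 5 SD of buffer control wells, in both duplicate plates, actives on both sides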;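 note: plate controls were assay buffer wells for no effect and DAMGO maximal-effect wells for full effect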
TRPC4 ctr inh 2: second check of whether TRPC6 modulators also affect mouse TRPC4; inhibition, % at 10 µM; HEK293 TRPC4/mu-opioid, membrane potential dye fluorescence; stimulated with maximal-effect DAMGO; actives 55% (n = 2,400); shares compounds with TRPC6 inhibitor; AID 488928;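 active = drop in membrane potential signal beyond 5 SD of the control wells in both duplicate plates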;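 note: TRPC4 counter screen for TRPC6 hits run under conditions tuned for TRPC6 not TRPC4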
TRPC6 inh conf: mouse TRPC6 inhibitor confirmation. shares compounds with TRPC6 inhibitor. inhibition, % at 10 µM. actives 43% (n = 3,300). HEK293-TRPC6, membrane potential dye, ACh-evoked depolarization;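 active = fluorescence ratio falls more than 5 SD below the full-stimulation control mean, in both duplicate runs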;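 note: integrated fluorescence ratio of peak minus minimum over baseline after agonist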
TRPC6 act conf: confirmation of mouse TRPC6 activators; shares compounds with TRPC6 inhibitor; HEK293-TRPC6 membrane potential dye fluorescence, FDSS; activation, % at 10 µM; actives 11% (n = 2,800); AID 488961;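 active = ratio signal rise beyond 5 SD above unstimulated control wells' mean, seen in both duplicate runs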;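 note: plate controls were buffer EC0 wells for no effect and acetylcholine ECmax response for full effect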
Starred values were filed as active, the others as inactive. In the library only some 2.3% were active in any assay of this set; here they are far more common.

For Cc1cccc(C)c1Nc1c(-c2ccc(N3CCOCC3)cc2)nc2ncccn12 the results were TRPC4 block inactive, TRPC4 potent inactive, TRPC4 act inactive, TRPC6 act inactive, TRPC6 inhibitor -8*, HEK293 MPD ctr-2 -123%*, HEK293 MPD ctr 2-2 56%*, TRPC4 ctr mod -28%*, TRPC4 ctr inh 2 97%*, TRPC6 inh conf 76%* and TRPC6 act conf inactive.
CN1C(=O)c2cccc3c(N(C)C)ccc(c23)C1=O was read as TRPC4 block inactive, TRPC4 potent inactive, TRPC4 act inactive, TRPC6 act 19*, TRPC6 inhibitor inactive, HEK293 MPD ctr-2 927%*, HEK293 MPD ctr 2-2 active, TRPC4 ctr mod 144%*, TRPC4 ctr inh 2 58%* and TRPC6 act conf 234%*.
CCOC(=O)c1cc2c(=O)n3ccccc3nc2n(Cc2ccccc2)c1=N was read as TRPC4 block inactive, TRPC4 potent inactive, TRPC4 act inactive, TRPC6 act inactive, TRPC6 inhibitor -7.9*, HEK293 MPD ctr-2 -146%*, HEK293 MPD ctr 2-2 inactive, TRPC4 ctr mod -32%*, TRPC4 ctr inh 2 42%*, TRPC6 inh conf inactive and TRPC6 act conf inactive.
Screening COC(=O)COc1ccc(S(=O)(=O)N2CCCCC2)cc1[N+](=O)[O-] returned TRPC4 block inactive, TRPC4 potent inactive, TRPC4 act inactive, TRPC6 act inactive, TRPC6 inhibitor -5.3*, HEK293 MPD ctr-2 inactive, HEK293 MPD ctr 2-2 inactive, TRPC4 ctr mod inactive, TRPC4 ctr inh 2 44%*, TRPC6 inh conf inactive and TRPC6 act conf inactive.
`N#CC(C#N)=C/C=C(\Nc1ccc(Cl)cc1)c1ccc(Cl)cc1` gave TRPC4 block inactive, TRPC4 potent inactive, TRPC4 act inactive, TRPC6 act inactive, TRPC6 inhibitor -5.2*, HEK293 MPD ctr-2 inactive, HEK293 MPD ctr 2-2 inactive, TRPC4 ctr mod inactive, TRPC4 ctr inh 2 38%*, TRPC6 inh conf inactive and TRPC6 act conf inactive.
CC(O)CN=c1cc(-c2ccccc2)oc2ccc(Cl)cc12 (centres undefined) was read as TRPC4 block inactive, TRPC4 potent inactive, TRPC4 act inactive, TRPC6 act inactive, TRPC6 inhibitor -7.3*, HEK293 MPD ctr-2 -134%*, HEK293 MPD ctr 2-2 inactive, TRPC4 ctr mod -28%*, TRPC4 ctr inh 2 37%*, TRPC6 inh conf 58%* and TRPC6 act conf inactive.
